Laboratory results taken from the RNAGym collection of RNA variant scans (doi:10.1002/anie.201605470).

B1: Osa-1-4 twister ribozyme (parent)
chain: CCGCCUAACACUGCCAAUGCCGGUCCCAAGCCCGGAUAAAAGUGGAGGGGGCGG

Variants of: B1
Experiment: self-cleavage, relative activity (ratio to wild type); higher = more cleavage; co-transcriptional
Outline: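 The 48 positions downstream of the cleavage site in a DNA template for a 54-nucleotide Oryza sativa twister ribozyme carried 97 % wild-type base and 1 % of each other base. After in vitro transcription (2 h, 37 °C) with co-transcriptional self-cleavage, the RNA was reverse-transcribed with a template-switching oligonucleotide, PCR-amplified and deep-sequenced. Relative activity is the fraction cleaved, judged by reads with or without upstream sequence and normalised to wild type.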

Variant | self-cleavage
G42U U24A | 0.03
G42U U24G | 0.02
G42U U24C | 0.03
G44U G50A | 0.58
G44U G50C | 0.83
G44U G50U | 0.97
A41U G19C | 0.24
A41U G19U | 0.35
A41U G19A | 0.94
G44C G45C | 0.08
G44C G45A | 0.14
G44C G45U | 0.07
G44A U12A | 0.65
G44A U12G | 0.28
G44A U12C | 0.68
G44A G47A | 0.13
G44A G47C | 0.09
G44A G47U | 0.12
G42U U18A | 0.29
G42U U18G | 0.28
G42U U18C | 0.23
G42U G47C | 0.02
G42U G47A | 0.05
G42U G47U | 0.03

Variant | self-cleavage
A41U U12A | 1.05
A41U U12G | 0.69
A41U U12C | 0.91
U43G | 0.67
U43A | 0.93
U43C | 0.64
A41U G49A | 0.14
A41U G49U | 0.13
A41U G49C | 0.07
G44C G51C | 0.07
G44C G51A | 0.67
G44C G51U | 0.16
G44C G50U | 1
G44C G50C | 0.81
G44C G50A | 0.5
G44C U24C | 0.2
G44C U24A | 0.2
G44C U24G | 0.01
G42A G53C | 0.1
G42A G53A | 0.58
G42A G53U | 0.19
A41U C20A | 0.85
A41U C20U | 0.95
A41U C20G | 0.19

Variant | self-cleavage
A41U C31G | 0.13
A41U C31A | 0.04
A41U C31U | 0.94
G42C G44A | 0.24
G42C G44U | 0.11
G42C G44C | 0.19
A41U G30C | 0.04
A41U G30U | 0.04
A41U G30A | 0.06
G44A G45U | 0.07
G44A G45A | 0.16
G44A G45C | 0.07
G42C U37G | 0.39
G42C U37C | 0.34
G42C U37A | 0.21
A41U G42C | 0.2
A41U G42A | 0.35
A41U G42U | 0.15
G42C U18A | 0.23
G42C U18G | 0.32
G42C U18C | 0.21
G42C G51U | 0.06
G42C G51A | 0.08
G42C G51C | 0.06

Variant | self-cleavage
G42U G44C | 0.26
G42U G44U | 0.15
G42U G44A | 0.35
G44U G45C | 0.06
G44U G45U | 0.08
G44U G45A | 0.1
A41U G53U | 0.36
A41U G53C | 0.11
A41U G53A | 0.89
G44A G49U | 0.07
G44A G49C | 0.06
G44A G49A | 0.07
G42A G47C | 0.07
G42A G47U | 0.07
G42A G47A | 0.08
A41U C9G | 0.79
A41U C9A | 0.42
A41U C9U | 0.78
G42U G51C | 0.04
G42U G51A | 0.1
G42U G51U | 0.07
G44C U12G | 0.08
G44C U12C | 0.31
G44C U12A | 0.4

Variant | self-cleavage
A41U G23C | 0.08
A41U G23A | 0.62
A41U G23U | 0.09
G42U G54A | 0.14
G42U G54U | 0.37
G42U G54C | 0.15
G42A G44U | 0.31
G42A G44C | 0.57
G42A G44A | 0.5
G42C U12G | 0.06
G42C U12C | 0.08
G42C U12A | 0.09
G42C G47C | 0.06
G42C G47A | 0.06
G42C G47U | 0.06
G44A G51U | 0.28
G44A G51C | 0.08
G44A G51A | 0.79
A41U U24G | 0.02
A41U U24C | 0.27
A41U U24A | 0.22
G42U G49A | 0.04
G42U G49U | 0.04
G42U G49C | 0.03

Variant | self-cleavage
G44C U18G | 0.64
G44C U18A | 0.88
G44C U18C | 0.83
G44C G53U | 0.38
G44C G53C | 0.09
G44C G53A | 0.81
G44C U37C | 1
G44C U37G | 1.02
G44C U37A | 0.71
A41U U18A | 0.92
A41U U18G | 0.86
A41U U18C | 0.93
G44C G48A | 0.08
G44C G48U | 0.07
G44C G48C | 0.08
A41U G13A | 0.14
A41U G13C | 0.03
A41U G13U | 0.03
G42A G50U | 0.83
G42A G50A | 0.45
G42A G50C | 0.64
G42A G51A | 0.28
G42A G51U | 0.1
G42A G51C | 0.06

Variant | self-cleavage
G44A U24G | 0.03
G44A U24A | 0.06
G44A U24C | 0.08
G42C G53C | 0.07
G42C G53A | 0.14
G42C G53U | 0.08
G44U G49C | 0.08
G44U G49A | 0.12
G44U G49U | 0.11
G42U G48C | 0.03
G42U G48U | 0.03
G42U G48A | 0.03
A41U G34C | 0.47
A41U G34U | 0.74
A41U G34A | 0.82
G42C G45U | 0.05
G42C G45C | 0.06
G42C G45A | 0.06
A41U G54U | 0.99
A41U G54A | 0.98
A41U G54C | 0.93
G44C U43C | 0.73
G44C U43A | 0.74
G44C U43G | 0.07

Variant | self-cleavage
A41U C25G | 0.11
A41U C25U | 0.91
A41U C25A | 0.1
G42A G54C | 0.82
G42A G54A | 0.76
G42A G54U | 0.8
A41U C27U | 0.16
A41U C27A | 0.18
A41U C27G | 0.08
G42U U12A | 0.06
G42U U12C | 0.05
G42U U12G | 0.06
G42A U18C | 0.44
G42A U18A | 0.71
G42A U18G | 0.66
A41U G35U | 0.87
A41U G35A | 0.83
A41U G35C | 0.77
G42U | 0.14
G42C | 0.4
G42A | 0.84
G44U G48C | 0.07
G44U G48A | 0.06
G44U G48U | 0.07

Variant | self-cleavage
G42U G45A | 0.05
G42U G45C | 0.03
G42U G45U | 0.04
A41U C21U | 1
A41U C21G | 0.1
A41U C21A | 0.87
G42U U43G | 0.09
G42U U43C | 0.09
G42U U43A | 0.08
G42A U24C | 0.06
G42A U24A | 0.05
G42A U24G | 0.03
A41U U43G | 0.32
A41U U43C | 0.33
A41U U43A | 0.81
A41U U37C | 1.03
A41U U37G | 1.02
A41U U37A | 0.98
G42A U37A | 0.51
G42A U37G | 0.89
G42A U37C | 0.88
A41U G45U | 0.12
A41U G45A | 0.25
A41U G45C | 0.06

Variant | self-cleavage
G42A U12A | 0.15
G42A U12C | 0.1
G42A U12G | 0.09
G44A U43A | 0.88
G44A U43G | 0.67
G44A U43C | 0.1
G44C G47A | 0.19
G44C G47C | 0.11
G44C G47U | 0.16
A41U C33A | 0.14
A41U C33U | 0.81
A41U C33G | 0.1
G42C U24C | 0.05
G42C U24A | 0.05
G42C U24G | 0.02
G42U G50A | 0.32
G42U G50U | 0.12
G42U G50C | 0.1
A41U G50C | 0.99
A41U G50U | 1.03
A41U G50A | 0.6
A41U G44A | 0.88
A41U G44U | 0.87
A41U G44C | 0.98

Variant | self-cleavage
G44A U18G | 0.63
G44A U18A | 0.84
G44A U18C | 0.83
G44U G47U | 0.1
G44U G47C | 0.07
G44U G47A | 0.14
G44C G49C | 0.07
G44C G49U | 0.1
G44C G49A | 0.11
G44A | 0.97
G44C | 0.98
G44U | 0.93
G42C U43G | 0.09
G42C U43C | 0.11
G42C U43A | 0.1
G42A G49U | 0.06
G42A G49C | 0.07
G42A G49A | 0.07
G42A G45U | 0.05
G42A G45C | 0.05
G42A G45A | 0.08
G44U G51A | 0.69
G44A G53A | 0.83
G44A G53U | 0.47

Variant | self-cleavage
G44A G53C | 0.1
G44C G54C | 0.92
G44C G54U | 0.92
G44C G54A | 0.89
A41U G22C | 0.1
A41U G22A | 1
A41U G22U | 0.85
A41U C32A | 0.1
A41U C32U | 0.17
A41U C32G | 0.18
A41U C52A | 1.02
A41U C52G | 1.05
A41U C52U | 1.04
A41U C11U | 0.9
A41U C11G | 0.45
A41U C11A | 0.79
A41U G47C | 0.11
A41U G47A | 0.27
A41U G47U | 0.25
G42U U37A | 0.09
G42U U37G | 0.15
G42U U37C | 0.11
A41U C14G | 0.3
A41U C14A | 0.13

Variant | self-cleavage
A41U C14U | 0.7
G44A G48C | 0.06
G44A G48A | 0.07
G44A G48U | 0.06
G44A G50U | 0.97
G44A G50C | 0.91
G44A G50A | 0.71
A41U G51A | 0.59
A41U G51C | 0.1
A41U G51U | 0.26
A41U G48A | 0.09
A41U G48U | 0.07
A41U G48C | 0.1
G42C G49U | 0.05
G42C G49A | 0.06
G42C G49C | 0.07
G42C G54C | 0.3
G42C G54U | 0.43
G42C G54A | 0.26
G42C G48C | 0.07
G42C G48U | 0.04
G42C G48A | 0.05
G44A G54A | 0.92
G44A G54C | 0.93

Variant | self-cleavage
G44A G54U | 0.94
G42C G50C | 0.15
G42C G50A | 0.14
G42C G50U | 0.32
G42A G48C | 0.06
G42A G48A | 0.06
G42A G48U | 0.05
G42U G53U | 0.08
G42U G53C | 0.05
G42U G53A | 0.1
A41U C15G | 0.64
A41U C15A | 0.26
A41U C15U | 0.56
A41U C26A | 0.06
A41U C26G | 0.11
A41U C26U | 0.93
G42A U43A | 0.16
G42A U43C | 0.11
G42A U43G | 0.16
G44A U37C | 1.01
G44A U37A | 0.7
G44A U37G | 1
